{"source": "paper PMC2225610", "about": "(The Journal of General Physiology, 1999)", "key": {"[1]": {"biological_target": "T1, type 1 InsP3 receptor (cerebellar membranes) (Canis lupus familiaris, UniProt A0A8I3NKB2)", "settings": "ref Kaftan et al., 1997; cited from earlier work"}, "[2]": {"biological_target": "T1, type 1 InsP3 receptor (cerebellar membranes)", "assay": "InsP3 binding to cerebellar microsomes", "design": "species or system canine", "summary_of_the_method": "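Canine cerebellar microsomes prepared with protease inhibitors. Membranes added, incubated 8 min at 0° or 22°C, then pelleted at 40,000 g for 10 min for scintillation counting. Nonspecific binding measured with 40–160 μM unlabeled InsP3. Two-site Scatchard fit; 3–5 repeats, separate preparations.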"}, "[3]": {"biological_target": "T2, type 1 InsP3-gated Ca channel (Canis lupus familiaris, UniProt A0A8I3NKB2)", "T2 sequence (A0A8I3NKB2 1-2757)": "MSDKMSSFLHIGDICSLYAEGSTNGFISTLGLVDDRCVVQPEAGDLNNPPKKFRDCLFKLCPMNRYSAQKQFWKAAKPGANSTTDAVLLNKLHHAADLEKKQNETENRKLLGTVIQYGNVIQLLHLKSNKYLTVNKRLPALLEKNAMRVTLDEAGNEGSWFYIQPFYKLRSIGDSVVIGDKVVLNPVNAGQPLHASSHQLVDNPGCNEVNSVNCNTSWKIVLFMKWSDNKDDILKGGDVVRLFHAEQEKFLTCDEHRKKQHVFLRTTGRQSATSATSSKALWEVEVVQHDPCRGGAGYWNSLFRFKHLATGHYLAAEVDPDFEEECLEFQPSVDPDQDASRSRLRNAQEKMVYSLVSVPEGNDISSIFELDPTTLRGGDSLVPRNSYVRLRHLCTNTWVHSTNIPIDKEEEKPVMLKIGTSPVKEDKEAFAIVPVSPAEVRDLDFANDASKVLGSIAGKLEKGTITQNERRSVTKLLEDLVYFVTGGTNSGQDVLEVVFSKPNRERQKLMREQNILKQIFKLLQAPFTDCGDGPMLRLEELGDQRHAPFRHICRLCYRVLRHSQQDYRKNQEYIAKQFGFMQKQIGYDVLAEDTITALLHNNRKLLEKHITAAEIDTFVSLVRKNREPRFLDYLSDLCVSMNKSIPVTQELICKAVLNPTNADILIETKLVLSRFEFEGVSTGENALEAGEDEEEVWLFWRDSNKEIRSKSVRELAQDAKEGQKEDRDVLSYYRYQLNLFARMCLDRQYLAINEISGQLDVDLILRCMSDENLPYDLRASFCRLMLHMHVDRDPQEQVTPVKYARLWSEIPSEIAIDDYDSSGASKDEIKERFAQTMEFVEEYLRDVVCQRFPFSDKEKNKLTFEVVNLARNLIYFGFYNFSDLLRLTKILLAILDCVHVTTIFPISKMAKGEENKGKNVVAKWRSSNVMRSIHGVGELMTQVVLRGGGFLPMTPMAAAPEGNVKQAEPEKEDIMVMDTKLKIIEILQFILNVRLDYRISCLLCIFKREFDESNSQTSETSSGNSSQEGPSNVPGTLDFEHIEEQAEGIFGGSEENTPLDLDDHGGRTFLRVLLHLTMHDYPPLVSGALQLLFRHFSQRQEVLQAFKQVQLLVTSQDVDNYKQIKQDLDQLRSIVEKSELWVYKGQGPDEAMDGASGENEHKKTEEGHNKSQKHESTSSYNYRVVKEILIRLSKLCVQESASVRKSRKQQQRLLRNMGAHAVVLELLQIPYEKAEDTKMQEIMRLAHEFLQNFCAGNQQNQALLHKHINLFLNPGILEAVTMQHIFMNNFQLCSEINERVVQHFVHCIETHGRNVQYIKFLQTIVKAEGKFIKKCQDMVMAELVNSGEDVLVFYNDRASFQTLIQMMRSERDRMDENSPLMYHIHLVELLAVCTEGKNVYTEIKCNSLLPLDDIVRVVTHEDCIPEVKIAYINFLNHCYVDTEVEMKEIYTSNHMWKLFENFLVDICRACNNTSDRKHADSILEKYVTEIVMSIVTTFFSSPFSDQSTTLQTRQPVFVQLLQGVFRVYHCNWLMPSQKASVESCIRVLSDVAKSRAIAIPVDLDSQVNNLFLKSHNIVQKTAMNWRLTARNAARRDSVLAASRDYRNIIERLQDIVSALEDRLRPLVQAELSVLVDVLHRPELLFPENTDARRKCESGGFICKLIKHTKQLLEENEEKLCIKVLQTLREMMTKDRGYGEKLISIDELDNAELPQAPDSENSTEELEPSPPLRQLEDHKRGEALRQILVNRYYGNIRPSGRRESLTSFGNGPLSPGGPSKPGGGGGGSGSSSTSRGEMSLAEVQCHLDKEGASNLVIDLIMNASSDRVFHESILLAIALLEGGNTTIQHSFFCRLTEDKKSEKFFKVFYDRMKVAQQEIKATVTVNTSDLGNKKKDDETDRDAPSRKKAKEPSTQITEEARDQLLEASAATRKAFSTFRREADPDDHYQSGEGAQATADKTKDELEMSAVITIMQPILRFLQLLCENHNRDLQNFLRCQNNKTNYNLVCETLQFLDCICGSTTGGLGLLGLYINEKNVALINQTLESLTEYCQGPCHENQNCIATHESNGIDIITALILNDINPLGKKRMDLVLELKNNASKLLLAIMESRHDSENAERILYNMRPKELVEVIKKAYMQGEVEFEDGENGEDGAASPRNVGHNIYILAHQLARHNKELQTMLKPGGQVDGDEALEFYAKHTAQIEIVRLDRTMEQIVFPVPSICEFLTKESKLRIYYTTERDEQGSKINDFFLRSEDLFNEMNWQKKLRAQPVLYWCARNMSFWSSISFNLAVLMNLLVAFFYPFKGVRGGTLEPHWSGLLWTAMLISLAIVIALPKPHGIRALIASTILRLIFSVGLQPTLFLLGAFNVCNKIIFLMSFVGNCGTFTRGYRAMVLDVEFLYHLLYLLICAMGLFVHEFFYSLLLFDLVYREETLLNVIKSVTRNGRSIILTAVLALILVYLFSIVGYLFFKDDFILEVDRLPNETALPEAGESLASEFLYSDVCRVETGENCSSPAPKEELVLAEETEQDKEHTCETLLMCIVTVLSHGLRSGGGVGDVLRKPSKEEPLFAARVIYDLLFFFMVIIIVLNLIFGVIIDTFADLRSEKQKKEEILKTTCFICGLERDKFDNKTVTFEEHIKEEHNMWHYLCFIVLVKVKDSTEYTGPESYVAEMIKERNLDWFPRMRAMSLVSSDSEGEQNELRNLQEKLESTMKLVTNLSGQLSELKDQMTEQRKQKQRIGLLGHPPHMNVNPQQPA", "settings": "cited from earlier work"}, "[4]": {"biological_target": "T2, type 1 InsP3-gated Ca channel", "assay": "InsP3-gated channel activity in planar lipid bilayer", "type": "biochemical, canine", "summary_of_the_method": "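Canine cerebellar microsomes fused into PE:PS (3:1) bilayers in decane. Cytosolic side: 500 μM Na-ATP, 500 μM EGTA, 110 mM Tris, 250 mM HEPES, pH 7.35, with CaCl2 to set free Ca, verified by BTC fluorescence. Luminal side: 53 mM Ba(OH)2 as carrier, 250 mM HEPES. InsP3 added to start activity. Held at 0 mV; filtered 1 kHz, digitized 5 kHz; open-time histograms compiled.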"}, "[5]": {"system": "intracellular Ca", "settings": "100 μM; ref Wakui et al., 1989; Petersen et al., 1991; cited from earlier work"}, "[6]": {"biological_target": "InsP3-gated Ca channel tetrameric complex", "assay": "Mathematical model of the tetrameric InsP3-gated channel complex", "settings": "read-out: Model dissociation constant, InsP3 low affinity site (J); 22°C", "summary_of_the_method": "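Tetramer model: each subunit has a medium-affinity InsP3 site, a low-affinity InsP3 site and a Ca site, giving 125 states. Assumes mass-action binding, diffusion-limited on-rates and identical subunits, solved at equilibrium. Low-affinity occupancy defines the active state, with open/closed transitions. Unknown parameters found by quasi-Newton iterative fitting to single-channel open probability and Ca-dependent binding data at 22°C; open-time histograms add constraints.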"}, "[7]": {"system": "cerebellar Purkinje cells", "settings": "flash photolysis; ref Khodakhah and Ogden, 1995; cited from earlier work"}}, "note": "“Also recorded” adds a separate entry of the source. Where two headings read alike, the source gives them in different places.", "data": [{"compound": "O=P(O)(O)OC1[C@H](O)[C@H](OP(=O)(O)O)C(OP(=O)(O)O)[C@H](OP(=O)(O)O)[C@H]1O", "note": "(stereo partly shown) [1,3,4,5-InsP4]", "values": [{"measurement": "Specificity of low affinity site for 1,4,5-InsP3 versus 1,3,4,5-InsP4", "setting": "[1]", "value": "low level of specificity"}]}, {"compound": "[Ca+2]", "note": "[Ca, calcium]", "values": [{"measurement": "Effect of Ca on maximal number of InsP3 binding sites", "setting": "[2]; 0° and 22°C", "value": "did not influence the maximal number of binding sites; also recorded: no evidence for an effect"}, {"measurement": "Hill coefficient of Ca-dependent inhibition of InsP3 binding", "setting": "[2]; 0°C", "value": 1.5}, {"measurement": "Ca-dependent increase in Kd of InsP3 binding", "setting": "[2]; 0°C, Ca 0.0004 to 10 μM, medium affinity site", "value": "~3.5", "unit": "fold"}, {"measurement": "Decrease of InsP3 binding by Ca", "setting": "[2]; 0°C, Ca increased from 0 to 100 μM, 10 nM InsP3", "value": 66, "unit": "%"}, {"measurement": "Hill coefficient of Ca-dependent inhibition of InsP3 binding", "setting": "[2]; 22°C", "value": 2.8}, {"measurement": "Reduction of InsP3 binding by Ca", "setting": "[2]; 22°C, 170 nM InsP3, Ca 0.1 to 10 μM", "value": 55, "unit": "%"}, {"measurement": "Inhibition of channel activity by Ca", "setting": "[3]; 5 μM Ca, 2 μM InsP3, ref Bezprozvanny et al., 1991", "value": "near complete inhibition"}]}, {"compound": "O=C(O)CN(CCOCCOCCN(CC(=O)O)CC(=O)O)CC(=O)O", "note": "[EGTA]", "values": [{"measurement": "Reversal of Ca-dependent inhibition of InsP3 binding by Ca chelation", "setting": "[2]; EGTA added after Ca", "value": "fully reversible; also recorded: completely reversed; also recorded: completely reversible"}]}, {"compound": "O=P(O)(O)O[C@@H]1[C@H](O)[C@H](O)[C@@H](OP(=O)(O)O)[C@H](OP(=O)(O)O)[C@H]1O", "note": "[InsP3, inositol 1,4,5-trisphosphate]", "values": [{"measurement": "Channel open time constant, fast component", "setting": "[4]; 0.01 μM Ca, 2 μM InsP3", "value": 1.8, "unit": "ms"}, {"measurement": "Channel open time constant, slow component", "setting": "[4]; 0.01 μM Ca, 2 μM InsP3", "value": 9.3, "unit": "ms"}, {"measurement": "Channel open time constant, fast component", "setting": "[4]; 0.1 μM Ca", "value": 0.6, "unit": "ms"}, {"measurement": "Channel open time constant, slow component", "setting": "[4]; 0.1 μM Ca", "value": 4.7, "unit": "ms"}, {"measurement": "Q10 of temperature-dependent change in InsP3 binding affinity", "setting": "[2]; 0° vs 22°C, cerebellar membranes", "value": 2.3}, {"measurement": "Difference between medium and low affinity site dissociation constants", "setting": "[2]; 22°C (0.3 vs ∼10 μM)", "value": 30, "unit": "×"}, {"measurement": "Difference in dissociation constants between medium and low affinity sites", "setting": "[2]; 37°C (1 vs. 10 μM), predicted", "value": 10, "unit": "fold"}, {"measurement": "Kd", "setting": "[2]; read-out: Kd for InsP3 binding at high Ca, 22°C, 50 μM free Ca", "value": 1780, "unit": "nM"}, {"measurement": "Kd", "setting": "[2]; read-out: Kd of InsP3 binding, medium affinity site, 22°C", "value": 312, "unit": "nM"}, {"measurement": "Effect on intracellular Ca", "setting": "[5]", "value": "sustained elevation of intracellular Ca"}, {"measurement": "Kd", "setting": "[6]", "value": 10000, "unit": "nM"}, {"measurement": "Effect of high InsP3 on Ca-dependent inhibition of channel activity", "setting": "[3]; 180 μM InsP3, ref Kaftan et al., 1997", "value": "overcame the Ca-dependent inhibition of channel activity"}, {"measurement": "Hill coefficient from single channel activity determinations", "setting": "[3]; ref Watras et al., 1991", "value": 1.0}, {"measurement": "Intracellular InsP3 needed to induce Ca release", "setting": "[7]", "value": "at least 9 μM"}]}, {"compound": "O=P(O)(S)O[C@@H]1[C@@H](O)[C@H](OP(O)(O)=S)[C@@H](OP(O)(O)=S)[C@H](O)[C@@H]1O", "note": "(stereo partly shown) [InsPS3]", "values": [{"measurement": "Effect on intracellular Ca", "setting": "[5]", "value": "sustained elevation of intracellular Ca"}]}, {"compound": "[Ba+2]", "note": "[barium]", "values": [{"measurement": "Effect on Ca-dependent inhibition of InsP3 binding", "setting": "[2]; 100 μM free barium, data not shown", "value": "did not alter"}]}]}
